The values that follow come from publication PMC9073044 (Saudi Journal of Biological Sciences, 2021).

Data set [1] can be described thus: Caco-2 cells monolayer transport study. The following applies: human. The class given is in vitro ADME. A digest of the protocol:
(§1)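 Caco-2 cells seeded at 1 × 10^5/cm2 on 0.33 cm2 transwell inserts and grown 21 days in DMEM with 20% FBS; TEER >300 Ω•cm2. Monolayers were preincubated 30 min in 37 ℃ HBSS with 10 mM HEPES. Test compound at 12, 120 and 1200 μg/mL was run bidirectionally, ± GF120918, for 2 h. […] Lucifer yellow (20 μg/mL, AP→BL, fluorescence) checked tight junctions.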

The next data set deals with Caco-2 cells monolayer. Kind of data set: Caco-2 cells monolayer transport study. The class given is in vitro ADME. A digest of the protocol:
as §1
For orientation: Caco-2 cells form a polarised layer with tight junctions and transporters.

The nature of data set [2]: Cytotoxicity by MTT assay. Format: cell-based. The following applies: human, Caco-2 cells. A digest of the protocol: (§2)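 MTT assay: Caco-2 cells seeded at 5 × 10^3 per well in 96-well plates and incubated 24 h. Medium was replaced with test compound (12, 120 or 1200 μg/mL) for 24 h. MTT was then added for 4 h, the supernatant removed, formazan dissolved in DMSO, and absorbance read at 630 nm.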
For orientation: Tetrazolium assays rely on reduction of a dye to a coloured formazan, in cell work by metabolically active cells.

A further data set deals with Caco-2 cells. The data set can be described thus: Cytotoxicity by MTT assay. The class given is cell-based. The note with it: lamivudine 12, 120 and 1200 μg/mL, 24 h. In short, it runs like this:
as §2

The next data set has as its system rats intestine. The data set can be described thus: In-situ single-pass intestinal perfusion. Format: in vivo, SD rats.
For data set [3] the following is noted: ref Du et al., 2019, Yuen et al., 1995; cited from earlier work.
The next data set deals with human DNA polymerase. The following applies: ref Reis et al., 2013; cited from earlier work.
The mark [4] stands for this setting: Caco-2, with GF120918 (elacridar), 10 μM.

Structures can show the parent of a compound that is named as a salt. A value given as a limit tells only on which side of the number the result lay.

The compound `Nc1nc2c(ncn2COCCO)c(=O)[nH]1` [Acyclovir] had an apparent permeability from apical to basolateral (Papp A→B) at 2 h in data set [1] (Caco-2) of 0.081 ± 0.011 ×10⁻⁶ cm/s.
For the compound `C[C@H]1O[C@@H](O[C@H]2[C@@H](O)C[C@H](O[C@H]3[C@@H](O)C[C@H](O[C@H]4CC[C@@]5(C)[C@H](CC[C@@H]6[C@@H]5C[C@@H](O)[C@]5(C)[C@@H](C7=CC(=O)OC7)CC[C@]65O)C4)O[C@@H]3C)O[C@@H]2C)C[C@H](O)[C@@H]1O` [Digoxin], in data set [1] (Caco-2), the Papp A→B at 2 h turned out to be 0.09 ± 0.005 ×10⁻⁶ cm/s; the basolateral-to-apical permeability (Papp B→A) at 2 h, 30 μg/mL came to 11.9 ± 0.312 ×10⁻⁶ cm/s; the efflux ratio at 2 h, 30 μg/mL is 133. Besides, in data set [1] (setting [4]), the apical-to-basolateral permeability (Papp A→B) at 2 h, 30 μg/mL came to 3.59 ± 0.128 ×10⁻⁶ cm/s; the Papp B→A at 2 h, 30 μg/mL turned out to be 5.15 ± 0.058 ×10⁻⁶ cm/s; the efflux ratio at 2 h, 30 μg/mL turned out to be 1.43.
Consider `Nc1ccn([C@@H]2CS[C@H](CO)O2)c(=O)n1` [Lamivudine], for which, in data set [1] (Caco-2), the Papp A→B at 2 h, 12 μg/mL stood at 0.296 ± 0.005 ×10⁻⁶ cm/s; the Papp A→B at 2 h, 120 μg/mL is 0.297 ± 0.015 ×10⁻⁶ cm/s; the Papp A→B at 2 h, 1200 μg/mL is 0.285 ± 0.011 ×10⁻⁶ cm/s; the basolateral-to-apical permeability (Papp B→A) at 2 h, 12 μg/mL is 0.788 ± 0.044 ×10⁻⁶ cm/s. In data set [1] (Caco-2), the apparent permeability from basolateral to apical (Papp B→A) at 2 h, 120 μg/mL amounted to 0.77 ± 0.027 ×10⁻⁶ cm/s and the apparent permeability from basolateral to apical (Papp B→A) at 2 h, 1200 μg/mL was found to be 0.737 ± 0.009 ×10⁻⁶ cm/s. In data set [1] (setting [4]), the apical-to-basolateral permeability (Papp A→B) at 2 h, 12 μg/mL turned out to be 0.307 ± 0.008 ×10⁻⁶ cm/s; the Papp A→B at 2 h, 120 μg/mL is 0.322 ± 0.007 ×10⁻⁶ cm/s; the apical-to-basolateral permeability (Papp A→B) at 2 h, 1200 μg/mL was 0.293 ± 0.004 ×10⁻⁶ cm/s; the basolateral-to-apical permeability (Papp B→A) at 2 h, 12 μg/mL is 0.548 ± 0.011 ×10⁻⁶ cm/s. In data set [1] (setting [4]), the Papp B→A at 2 h, 120 μg/mL amounted to 0.519 ± 0.008 ×10⁻⁶ cm/s and the basolateral-to-apical permeability (Papp B→A) at 2 h, 1200 μg/mL is 0.531 ± 0.012 ×10⁻⁶ cm/s. For the same compound, the “permeability in BCS” value with Caco-2 cells monolayer (from Papp on Caco-2 cells monolayer, between high- and low-permeability controls) is given as “moderate-permeability”. This compound had a viability at 24 h, 1200 μg/mL in data set [2] of over 80%. Also, the “growth ability of Caco-2 cells” value with Caco-2 cells was “did not significantly affect”. The “permeability in BCS” value with rats intestine (from Peff in SPIP) is recorded as “moderate permeability”. For the same compound, the bioavailability result in data set [3] is “exceed 80%”. The “affinity in human DNA polymerase” value in the data set with human DNA polymerase is given as “low affinity”.
In data set [1] (Caco-2), `COCCc1ccc(OCC(O)CNC(C)C)cc1` (stereo not shown) [Metoprolol tartrate] showed a Papp A→B at 2 h of 16 ± 0.652 ×10⁻⁶ cm/s. Further, in the data set on rats intestine (control drugs, perfusion concentration 120 μg/mL, mean ± SD, n = 6), the Peff is 6.13 ± 2.49 ×10^-5 cm/s.
As for Lucifer yellow, the “%lucifer yellow” value with Caco-2 cells monolayer (lucifer yellow 20 μg/mL, AP-BL, without GF120918, 2 h) stood at 0.81 ± 0.03%.

One may read the Papp A→B as how fast a substance crosses the layer from the apical side. The low end stands for slow passage, the high end for fast passage. In general, Papp B→A refers to how fast a substance crosses the layer from the basolateral side. By efflux ratio is commonly meant the permeability from basolateral to apical divided by that in the opposite direction, in the common usage. The viability is a per cent measure of how many cells are alive, often set against a control. A high value points to better survival.
